# Data taken from ChEMBL document CHEMBL1146084, “Discovery of orally efficacious melanin-concentrating hormone receptor-1 antagonists as antiobesity agents. Synthesis, SAR, and biological evaluation of bicyclo[3.1.0]hexyl ureas” (J Med Chem, 2006).
# Key:
# [1] = AUC (0-6h) in rat at 10 mg/kg, po; assay type: ADME, organism-based, Plasma; design: time < 6 hr, dose 10 mg/kg, route oral; details: plasma
# [2] = biological target: T1, Melanin-concentrating hormone receptor 1 (Homo sapiens, UniProt Q99705); assay: Displacement of [125I]MCH from human MCHR1 expressed in CHO cell; assay type: cell-based
# T1 sequence (Q99705 whole entry): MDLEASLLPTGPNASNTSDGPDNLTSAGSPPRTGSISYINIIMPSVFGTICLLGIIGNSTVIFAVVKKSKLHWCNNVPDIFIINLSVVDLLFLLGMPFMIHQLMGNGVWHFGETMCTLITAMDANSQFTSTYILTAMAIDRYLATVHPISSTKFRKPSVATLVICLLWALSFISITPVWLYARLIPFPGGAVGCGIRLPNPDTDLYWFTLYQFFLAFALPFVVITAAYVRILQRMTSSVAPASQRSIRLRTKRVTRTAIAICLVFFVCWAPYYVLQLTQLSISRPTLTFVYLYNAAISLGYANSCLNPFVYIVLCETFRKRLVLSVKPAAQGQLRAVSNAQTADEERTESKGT
# [3] = biological target: Melanin-concentrating hormone receptor 1 (Mus musculus) (UniProt Q8JZL2); assay: Receptor occupancy ex vivo by displacement of [125I]S36057 binding from MCHR1 in C57BL/6N mouse brain after 6 hrs at 30 mg/kg, po; assay type: functional, organism-based; design: dose 30 mg/kg
# Chain of Melanin-concentrating hormone receptor 1 (Mus musculus) (Q8JZL2 whole entry): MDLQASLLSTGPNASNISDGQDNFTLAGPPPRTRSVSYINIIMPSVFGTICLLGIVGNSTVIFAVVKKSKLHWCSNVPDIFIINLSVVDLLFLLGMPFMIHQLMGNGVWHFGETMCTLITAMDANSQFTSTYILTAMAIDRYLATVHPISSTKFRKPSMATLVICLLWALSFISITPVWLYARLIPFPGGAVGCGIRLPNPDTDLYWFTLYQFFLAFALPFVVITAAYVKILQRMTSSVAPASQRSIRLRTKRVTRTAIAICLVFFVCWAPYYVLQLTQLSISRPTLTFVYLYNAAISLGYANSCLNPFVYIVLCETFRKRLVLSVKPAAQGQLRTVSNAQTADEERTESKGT
# Outline: (§1)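 Male C57Bl/6NCrl:BR mice given vehicle (HPβCD) or compound orally; killed by CO2 at 6 or 24 h post-dose (chronic studies: 24 h after last daily dose, n = 3/group). 16 µm frozen caudate putamen sections incubated 30 min at room temperature with 700 pM [125I]-S36057 in MCH-R1 binding buffer; 1 µM MCH defines nonspecific binding. Phosphorimager quantitation; % inhibition versus vehicle.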
# [4] = biological target: Melanin-concentrating hormone receptor 1 (Mus musculus) (UniProt Q8JZL2); assay: Receptor occupancy ex vivo by displacement of [125I]S36057 binding from MCHR1 in C57BL/6N mouse brain after 24 hrs at 30 mg/kg, po; assay type: functional, organism-based; design: dose 30 mg/kg; outline: as §1
# [5] = biological target: T1, Melanin-concentrating hormone receptor 1; assay: Inhibition of MCH-mediated calcium influx in CHO cells expressing human MCHR1 by FLIPR assay; assay type: functional, cell-based
# Outline: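 After two washes, treated with vehicle (buffer, 2% DMSO) or compound, then stimulated with 30 nM MCH; intracellular Ca²⁺ change read by FLIPR.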
Compound,AUC(0-t) at 6 h [1] [ng·h/mL],Ki [2] [nM],Activity [3] [%],Activity [4] [%],Kb [5] [nM]
N#Cc1cccc([C@@]23CC[C@H](N(CCN4CCCC4)C(=O)Nc4cc(Cl)cc(Cl)c4)[C@@H]2C3)c1,1490,15,69,–,–
CN1CCN(CCCN(C(=O)Nc2ccc(F)c(Cl)c2)[C@@H]2CC[C@]3(c4cccc(Cl)c4)C[C@H]23)CC1,436,–,–,–,–
N#Cc1cccc(C2=CC(N(CCN3CCCC3)C(=O)Nc3cc(Cl)cc(Cl)c3)CC2)c1 (configuration not stated),–,605,–,–,–
CN1CCN(CCN(C(=O)Nc2ccc(F)c(C(F)(F)F)c2)[C@@H]2CC[C@]3(c4cccc(C#N)c4)C[C@H]23)CC1 (relative stereo),1460,–,53,–,–
CN1CCN(CCCN(C(=O)Nc2ccc(F)c(Cl)c2)[C@@H]2CC[C@]3(c4cc(F)cc(F)c4)C[C@H]23)CC1 (relative stereo),2740,7,65,0,–
CN1CCN(CCCN(C(=O)Nc2ccc(F)c(Cl)c2)[C@@H]2CC[C@]3(c4ccc(F)c(F)c4)C[C@H]23)CC1 (relative stereo),1610,4.4,97,0,–
CN1CCN(CCCN(C(=O)Nc2ccc(F)c(C(F)(F)F)c2)[C@@H]2CC[C@]3(c4ccc(F)c(C#N)c4)C[C@H]23)CC1 (relative stereo),3080,4,81,36,–
CN1CCN(CCCN(C(=O)Nc2ccc(F)c(Cl)c2)[C@@H]2CC[C@]3(c4cccc(S(C)(=O)=O)c4)C[C@H]23)CC1 (relative stereo),–,727,–,–,–
COc1ccc([C@]23CC[C@@H](N(CCCN4CCN(C)CC4)C(=O)Nc4ccc(F)c(C(F)(F)F)c4)[C@H]2C3)cc1 (relative stereo),438,2.8,100,7,9
CN1CCN(CCCN(C(=O)Nc2ccc(F)c(C(F)(F)F)c2)[C@@H]2CC[C@]3(c4ccc(C#N)c(F)c4)C[C@H]23)CC1 (relative stereo),1660,3.5,100,6,–
Cc1cccc([C@]23CC[C@@H](N(CCCN4CCN(C)CC4)C(=O)Nc4ccc(F)c(Cl)c4)[C@H]2C3)c1 (relative stereo),–,33,0,4,–
CN1CCN(CCCN(C(=O)Nc2ccc(F)c(Cl)c2)[C@@H]2CC[C@]3(c4ccc(S(C)(=O)=O)cc4)C[C@H]23)CC1 (relative stereo),2340,9.3,8,–,–
CN1CCN(CCCN(C(=O)Nc2ccc(F)c(Cl)c2)[C@@H]2CC[C@]3(c4cccc(OC(F)(F)F)c4)C[C@H]23)CC1 (relative stereo),504,29,39,12,–
COc1cccc([C@]23CC[C@@H](N(CCCN4CCN(C)CC4)C(=O)Nc4ccc(F)c(C(F)(F)F)c4)[C@H]2C3)c1 (relative stereo),571,2.9,73,0,8
CN1CCN(CCCN(C(=O)Nc2ccc(F)c(Cl)c2)[C@@H]2CC[C@]3(c4cccc(NS(C)(=O)=O)c4)C[C@H]23)CC1 (relative stereo),–,394,–,–,–
N#Cc1cccc([C@]23CC[C@@H](N(CCN4CCCCC4)C(=O)Nc4ccc(F)c(Cl)c4)[C@H]2C3)c1 (relative stereo),999,–,57,–,–
CN1CCN(CCCN(C(=O)Nc2ccc(F)c(C(F)(F)F)c2)[C@@H]2CC[C@]3(c4cccc(F)c4)C[C@H]23)CC1 (relative stereo),888,2.3,85,10,–

Compound,AUC(0-t) at 6 h [1] [ng·h/mL],Ki [2] [nM],Activity [3] [%],Activity [4] [%],Kb [5] [nM]
CN1CCN(CCCN(C(=O)Nc2ccc(F)c(Cl)c2)[C@H]2CC[C@@H](c3cccc(C#N)c3)C2)CC1 (relative stereo),–,2190,–,–,–
CS(=O)(=O)c1ccc([C@]23CC[C@@H](N(CC4CCN(S(C)(=O)=O)CC4)C(=O)Nc4ccc(F)c(Cl)c4)[C@H]2C3)cc1 (relative stereo),–,974,–,–,–
N#Cc1ccc([C@]23CC[C@@H](N(CCCN4CCNCC4)C(=O)Nc4ccc(F)c(C(F)(F)F)c4)[C@H]2C3)cc1 (relative stereo),3470,8,27,0,9
N#Cc1cccc([C@]23CC[C@@H](N(CCN4CCCC4)C(=O)Nc4ccc(F)c(Cl)c4)[C@H]2C3)c1 (relative stereo),822,–,–,–,–
CC(C)CN1CCN(CCN(C(=O)Nc2ccc(F)c(C(F)(F)F)c2)[C@@H]2CC[C@]3(c4cccc(C#N)c4)C[C@H]23)CC1 (relative stereo),140,–,40,–,–
CN1CCN(CCCN(C(=O)Nc2ccc(F)c(C(F)(F)F)c2)[C@@H]2CC[C@]3(c4ccc(F)cc4)C[C@H]23)CC1 (relative stereo),2170,1.8,100,29,15
CN1CCN(CCCN(C(=O)Nc2ccc(F)c(Cl)c2)[C@@H]2CC[C@@H](c3cccc(C#N)c3)C2)CC1 (relative stereo),–,161,–,–,–
CN1CCN(CCCN(C(=O)Nc2ccc(F)c(Cl)c2)[C@@H]2CC[C@]3(c4ccsc4)C[C@H]23)CC1 (relative stereo),–,13,25,12,–
CN1CCN(CCCN(C(=O)Nc2ccc(F)c(Cl)c2)[C@@H]2CC[C@]3(c4ccccc4)C[C@H]23)CC1 (relative stereo),1130,–,79,0,–
CN1CCN(CCCN(C(=O)Nc2ccc(F)c(Cl)c2)[C@@H]2CC[C@]3(c4cccc(F)c4)C[C@H]23)CC1 (relative stereo),722,3.3,73,0,–
CS(=O)(=O)c1ccc([C@]23CC[C@@H](N(CCCN4CCCC4=O)C(=O)Nc4ccc(F)c(Cl)c4)[C@H]2C3)cc1 (relative stereo),–,1620,–,–,–
CN1CCN(CCCN(C(=O)Nc2ccc(F)c(Cl)c2)[C@@H]2CC[C@]3(c4cccc(N)c4)C[C@H]23)CC1 (relative stereo),–,10,37,17,–
CC(=O)Nc1cccc([C@]23CC[C@@H](N(CCCN4CCN(C)CC4)C(=O)Nc4ccc(F)c(Cl)c4)[C@H]2C3)c1 (relative stereo),–,–,18,0,–
CN1CCN(CCCN(C(=O)Nc2ccc(F)c(Cl)c2)[C@@H]2CC[C@]3(c4cccnc4)C[C@H]23)CC1 (relative stereo),–,–,25,11,–
N#Cc1cccc([C@]23CC[C@@H](N(CCN4CC[C@@H](O)C4)C(=O)Nc4ccc(F)c(Cl)c4)[C@H]2C3)c1 (stereo in doubt; (+)-23c),–,–,32,–,–
N#Cc1cccc([C@]23CC[C@@H](N(CCN4CC[C@@H](O)C4)C(=O)Nc4ccc(F)c(Cl)c4)[C@H]2C3)c1 (stereo in doubt; (-)-23d),–,–,57,–,–
